Data reported in ChEMBL document CHEMBL1154890, “Synthesis, cytotoxicity, antiviral activity and interferon inducing ability of 6-(2-aminoethyl)-6H-indolo[2,3-b]quinoxalines” (Eur J Med Chem, 2010).

Tests used:
[1] = system: Vesicular stomatitis virus; assay: Antiviral activity against Vesicular stomatitis virus infected in EPT cells assessed as inhibition of virus-induced cytopathic effect treated immediately after viral infection measured after 24 hrs; type: functional, organism-based
Method in brief: (§1)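 VSV grown in EPT or L929 cells to about 10⁶ ID₅₀/0.1 mL. Compounds in serial double dilution were added to cell monolayers at 37 °C, 5% CO₂, either 24 h before infection (preventive) or immediately after it (therapeutic). VSV was then added and cultures held 24 h. Cytopathic effect was scored microscopically. IC₅₀ is reported as −lg molar concentration giving 50% inhibition of cytopathic action, with confidence interval at P < 0.05.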

[2] = Cytotoxicity against pig EPT cells after 24 to 48 hrs; type: cell-based, Sus scrofa; settings: for CC50: EPT cells; for pCC50: ept
Method in brief: (§2)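 Monolayers at 37 °C, 5% CO₂; growth medium (L929: Eagle's MEM, EPT: Medium 199; both with 10% calf embryo serum and kanamycin, plus glutamine for L929) replaced by maintenance medium with 5% newborn calf serum holding compound at 1–1000. Read at 24–48 h after 0.5% crystal violet/70% ethanol staining, 540/620 nm. CC₅₀ = 50% monolayer destruction, given as −lg (M), confidence interval at P < 0.05.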

[3] = (§3) Cytotoxicity against mouse L929 cells after 24 to 48 hrs; type: cell-based; settings: L929 cells; method in brief: as §2
[4] = Selectivity index, CC50 for mouse L929 cells to IC50 for Vesicular stomatitis virus treated 24 hrs before viral infection; type: functional
Method in brief: (§4)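 SI = CC₅₀/IC₅₀ for each cell line and each regimen (treatment 24 h before or immediately after VSV infection). For CC₅₀, the medium on EPT or L929 monolayers was replaced with maintenance medium containing 5% newborn calf serum plus compound at 1–1000. After 24–48 h at 37 °C, 5% CO₂, cells were stained with 0.5% crystal violet in 70% ethanol and read at 540/620. CC₅₀ is the concentration giving 50% monolayer destruction.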

[5] = system: Vesicular stomatitis virus; assay: Antiviral activity against Vesicular stomatitis virus in mouse L929 cells assessed as inhibition of virus-induced cytopathic effect treated 24 hrs before viral infection measured after 24 hrs; type: functional, organism-based; method in brief: as §1
[6] = Selectivity index, CC50 for mouse L929 cells to IC50 for Vesicular stomatitis virus treated immediately after viral infection; type: functional; method in brief: as §4
L929 [7] = assay: Induction of IFN activity in mouse L929 cells assessed as interferon titer at 1.1 uM after 24 hrs by microscopical method; type: functional
Method in brief: (§5)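 Compounds were added to murine fibroblast L929 or piglet testicular EPT cells. Supernatant was taken after 24 and 48 h at 37 °C, 5% CO₂. IFN titers in the supernatant were then determined on L929 and EPT cell cultures.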

[8] = Selectivity index, CC50 for […] EPT cells to IC50 for Vesicular stomatitis virus treated immediately after viral infection; type: functional; method in brief: as §4
[9] = system: Vesicular stomatitis virus; assay: Antiviral activity against Vesicular stomatitis virus infected in mouse L929 cells assessed as inhibition of virus-induced cytopathic effect treated immediately after viral infection measured after 24 hrs; type: functional, organism-based; settings: L929, 24 h; method in brief: as §1
[10] = Selectivity index, CC50 for pig EPT cells to IC50 for Vesicular stomatitis virus treated 24 hrs before viral infection; type: functional; method in brief: as §4
[11] = Induction of IFN activity in pig EPT cells assessed as interferon titer at 1.5 uM after 24 hrs by microscopical method; type: functional, Sus scrofa; method in brief: as §5
[12] = system: Vesicular stomatitis virus; assay: Antiviral activity against Vesicular stomatitis virus in EPT cells assessed as inhibition of virus-induced cytopathic effect treated 24 hrs before viral infection measured after 24 hrs; type: functional, organism-based; method in brief: as §1
[13] = Ratio of tilorone CC50 for […] EPT cells to IC50 for Vesicular stomatitis virus treated 24 hrs before viral infection over compound CC50 for […] EPT cells to IC50 for Vesicular stomatitis virus treated 24 hrs before viral infection
L929 [14] = assay: as §3; type: cell-based; settings: l929; method in brief: as §2

| Compound | IC50 [1] [µM] | CC50 [2] [µM] | CC50 [3] [µM] | Ratio CC50/IC50 [4] | IC50 [5] [µM] | Ratio CC50/IC50 [6] | Activity (L929 [7]) | Ratio CC50/IC50 [8] | IC50 [9] [µM] | Ratio CC50/IC50 [10] | Activity [11] | IC50 [12] [µM] | pCC50 [2] | Ratio [13] | pCC50 (L929 [14]) |
| --- | --- | --- | --- | --- | --- | --- | --- | --- | --- | --- | --- | --- | --- | --- | --- |
| CC1CCCCN1CCn1c2ccccc2c2nc3ccccc3nc21 (stereo unspecified) | 4.07 | 398 | 234 | 185 | 1.26 | 74 | 32 | 98 | 1.91 | 149 | 32 | 2.63 |  |  |  |
| c1ccc2nc3c(nc2c1)c1ccccc1n3CCN1CCCCCC1 | 7.94 | 132 | 145 | 110 | 1.29 | 62 | 64 | 17 | 3.8 | 49 | 32 | 2.69 |  |  |  |
| CCN(CC)CCn1c2ccccc2c2nc3ccccc3nc21 | 6.17 | 457 | 646 | 499 | 1.29 | 79 | 64 | 76 | 2.19 | 139 | 32 | 3.39 |  |  |  |
| CCCN(CCC)CCn1c2ccccc2c2nc3ccccc3nc21 | 6.61 | 148 | 219 | 169 | 1.29 | 158 | 8 | 23 | 3.55 | 55 | 32 | 2.69 |  |  |  |
| CC1CCN(CCn2c3ccccc3c3nc4ccccc4nc32)CC1 | 20 |  | 575 | 358 | 1.62 | 78 | 8 | 142 | 2.29 | 1783 | 32 | 1.58 | 2.55 | 20 |  |
| c1ccc2nc3c(nc2c1)c1ccccc1n3CCN1CCCCC1 | 5.62 | 933 | 178 | 132 | 1.35 | 224 | 64 | 164 | 2.57 | 323 | 32 | 2.88 |  |  |  |
| c1ccc2nc3c(nc2c1)c1ccccc1n3CCN1CCOCC1 |  |  |  | 659 | 1.62 | 17 | 8 |  | 4.47 | 1258 | 16 | 1.62 | 2.69 | 15 | 2.97 |
| CCCCN(CC)CCn1c2ccccc2c2nc3ccccc3nc21 | 13.2 | 83.2 | 174 | 54 | 3.16 | 27 | 8 | 6 | 3.39 | 6 | 8 | 13.2 |  |  |  |
| c1ccc2nc3c(nc2c1)c1ccccc1n3CCN1CCCC1 | 4.07 | 162 | 75.9 | 59 | 1.32 | 468 | 32 | 40 | 2.24 | 60 | 64 | 2.69 |  |  |  |
| CCN(CC)CCOc1ccc2c(c1)C(=O)c1cc(OCCN(CC)CC)ccc1-2.Cl.Cl [TILORONE HYDROCHLORIDE] | 13.5 | 107 | 112 | 80 | 1.45 | 10 | 32 | 10 | 13.8 | 80 | 32 | 1.32 |  |  |  |
| CCCCN(C)CCn1c2ccccc2c2nc3ccccc3nc21 | 4.79 | 204 | 562 | 388 | 1.45 | 41 | 16 | 43 | 2.34 | 68 | 32 | 3.02 |  |  |  |
| CN1CCN(CCn2c3ccccc3c3nc4ccccc4nc32)CC1 | 4.68 | 81.3 | 97.7 | 71 | 1.38 | 46 | 4 | 17 | 4.79 | 57 | 32 | 1.45 |  |  |  |
| CN(C)CCn1c2ccccc2c2nc3ccccc3nc21 | 9.55 | 81.3 | 91.2 | 63 | 1.45 | 58 | 16 | 9 | 11.2 | 56 | 32 | 1.45 |  |  |  |
